Data published in article PMC5495021 (Leukemia & lymphoma, 2015).
“Also recorded” adds a separate entry of the source. Read-outs that look alike come from different tables or passages of the source.

What was measured:
[1] = Plasma pharmacokinetics of SAR103168 in phase I patients; assay type: in vivo, human
[2] = system: refractory/relapsed acute leukemias or high-risk myelodysplastic syndromes; test: Anti-leukemic efficacy; assay type: in vivo, human
Summary of the method: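 Adults with refractory/relapsed acute leukemia, accelerated/blast-phase CML, or high-risk MDS received IV infusion daily for 5 days per course, starting at 1.2 mg/m2/day with dose escalation. Response was graded by IWG criteria (acute leukemia/MDS) or European LeukemiaNet definitions (CML). Marrow aspirate/biopsy at baseline, course 2 Day 11–14, every 2 courses, and end of study. Descriptive statistics.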

Protein binding = assay type: in vitro ADME, human; conditions: no saturation over a clinically relevant concentration range
CYP2D6 = CYP2D6 (Homo sapiens, UniProt P10635); test: Contribution of CYP enzymes to metabolism; assay type: in vitro ADME
CYP2D6, sequence (P10635 whole entry): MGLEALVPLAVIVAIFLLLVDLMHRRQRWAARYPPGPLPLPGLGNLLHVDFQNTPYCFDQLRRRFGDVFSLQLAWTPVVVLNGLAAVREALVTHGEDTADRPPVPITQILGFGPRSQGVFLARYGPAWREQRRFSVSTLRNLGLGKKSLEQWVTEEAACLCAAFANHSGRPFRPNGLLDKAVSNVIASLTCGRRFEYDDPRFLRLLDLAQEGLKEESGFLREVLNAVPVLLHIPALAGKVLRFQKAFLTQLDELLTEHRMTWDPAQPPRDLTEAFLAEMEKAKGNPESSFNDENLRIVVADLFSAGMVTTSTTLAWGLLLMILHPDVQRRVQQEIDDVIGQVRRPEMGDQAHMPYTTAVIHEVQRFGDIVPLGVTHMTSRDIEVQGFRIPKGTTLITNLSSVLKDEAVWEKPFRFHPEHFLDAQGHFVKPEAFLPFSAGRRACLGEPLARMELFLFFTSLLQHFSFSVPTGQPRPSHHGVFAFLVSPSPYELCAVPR

[3] = human, in vivo
xenograft models = conditions: cited from earlier work
[4] = cited from earlier work
Src kinase family = conditions: preclinical; cited from earlier work
BCR-Abl kinase = conditions: preclinical; cited from earlier work
[5] = system: vascular endothelial growth factor receptor type 1 (VEGFR1); conditions: preclinical; cited from earlier work
[6] = system: vascular endothelial growth factor receptor type 2 (VEGFR2); conditions: preclinical; cited from earlier work
Tie2 = conditions: preclinical; cited from earlier work
[7] = system: platelet-derived growth factor receptor (PDGFR); conditions: preclinical; cited from earlier work
[8] = system: fibroblast growth factor receptor (FGFR); conditions: preclinical; cited from earlier work
[9] = system: epidermal growth factor receptor (EGFR); conditions: preclinical; cited from earlier work
[10] = system: acute and chronic myeloid leukemic cells; conditions: inhibition of proliferation and induction of apoptosis; cited from earlier work
[11] = system: leukemic progenitor cells from 29 patients with AML; conditions: including poor-prognosis chromosome abnormalities; cited from earlier work
human AML leukemic cells = conditions: animals implanted with human AML leukemic cells; cited from earlier work
[12] = preclinical toxicology studies; cited from earlier work
[13] = Safety / adverse events and DLT in phase I dose escalation study
[14] = mice at active doses (16.7 mg/kg IV or 2 × 40 mg/kg PO)

Structure (SMILES): CC(C)(C)NC(=O)Nc1nc2nc(Nc3ccc4nsnc4c3)ncc2cc1-c1c(Cl)cccc1Cl [SAR103168, 1-[2-(2,1,3-benzothiadiazol-5-ylamino)-6-(2,6-dicholophenyl)-pyridol[2,3-d]pyrimidin-7-yl]-3′-tert-butylurea]
- time by which mean plasma concentrations were below the limit of detection ([1]; all dose groups): ≤ 24 h
- tlast ([1]; generally, over the dose range 1.2 to 14.4 mg/m2): ≤ 7 h
- accumulation in exposures (Cmax or AUClast) upon multiple daily dosings ([1]; human, in vivo): limited accumulation
- patient exposure (AUC) ([1]; human, in vivo, 14.4 mg/m2): ~ 1000 ng/h/mL
- patient exposure (Cmax) ([1]; human, in vivo, 14.4 mg/m2): ~ 500 ng/mL
- transient decrease in peripheral blasts ([2]; efficacy population): One patient
- clinical benefit ([2]; within the tested dose range): did not demonstrate a clear clinical benefit
- Human protein binding (Protein binding): > 99.3%
- contribution of CYP2D6 to the compound's metabolism (CYP2D6): ~ 20%
- maximum tolerated dose (MTD) [3]: prior to reaching the MTD
- active dose in various tumor models (xenograft models; IV, in mice): 16.7 mg/kg
- putative, partially active dose level (xenograft models; based on the preclinical data, human-equivalent of 10 mg/kg in mouse): ~ 30 mg/m^2
- putative, partially active dose level (xenograft models; in mouse, preclinical data): 10 mg/kg
- AUCs achieved in animal models [4, 14]: ≥ 16000 ng/h/mL
- Cmax achieved in animal models [4, 14]: ≥ 3600 ng/mL
- exposures (AUCs) which demonstrated in vivo activity in xenograft models ([4]; xenograft models): 16000 ng/h/mL
- activity against the Src kinase family (Src kinase family): Nanomolar activity
- activity against the BCR-Abl kinase (BCR-Abl kinase): Nanomolar activity
- activity against VEGFR1 [5]: Nanomolar activity
- activity against VEGFR2 [6]: Nanomolar activity
- activity against Tie2 (Tie2): Nanomolar activity
- activity against PDGFR [7]: Nanomolar activity
- activity against FGFR [8]: Nanomolar activity
- activity against EGFR [9]: Nanomolar activity
- IC50 of anti-leukemic effects [10]: nanomolar
- AML patient samples sensitive to the agent [11]: over 85%
- effect of administration on tumors (human AML leukemic cells): tumor regression
- toxicity profile [12]: favorable toxicity profile
- discontinuation of study treatment due to adverse events ([13]; 29 treated patients): 10.3%
- SAE Preferred Term ([13]; planned dose level 1.2 mg/m^2, Relationship to Study Drug: No): Multi-organ failure; also recorded: Bacteremia; also recorded: Pneumonia fungal; also recorded: Febrile neutropenia
- SAE Preferred Term ([13]; planned dose level 1.2 mg/m^2, Relationship to Study Drug: Yes): Echocardiogram abnormal
- SAE Preferred Term ([13]; planned dose level 1.7 mg/m^2, Relationship to Study Drug: No): Deep vein thrombosis; also recorded: Febrile neutropenia; also recorded: Staphylococcal sepsis; also recorded: Disease progression; also recorded: Pulmonary embolism
- SAE Preferred Term ([13]; planned dose level 2.4 mg/m^2, Relationship to Study Drug: No): Perirectal abscess; also recorded: Febrile neutropenia; also recorded: Anemia; also recorded: Disease progression; also recorded: Septic shock
- SAE Preferred Term ([13]; planned dose level 4.8 mg/m^2, Relationship to Study Drug: No): Bone pain; also recorded: Febrile neutropenia; also recorded: Disease progression
- SAE Preferred Term ([13]; planned dose level 9.6 mg/m^2, Relationship to Study Drug: No): Pneumonia; also recorded: Bacteremia; also recorded: Asthenia
- SAE Preferred Term ([13]; planned dose level 14.4 mg/m^2, Relationship to Study Drug: No): Disease progression; also recorded: Sinusitis fungal; also recorded: Sepsis
